ChEMBL document CHEMBL2311404, “Synthesis, antibacterial activity and docking of 14-membered 9-O-(3-arylalkyl) oxime 11,12-cyclic carbonate ketolides” (2013)
In brackets after ≈: the same amount, converted by molar mass.

Legend:
Assay type in all cases: functional
[1] = system: Staphylococcus haemolyticus; assay: Antibacterial activity against methicillin-resistant, constitutive MLS-resistant, coagulase-deficient Staphylococcus haemolyticus PU 19 expressing ermA gene by broth microdilution method
Summary of the method: (§1)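 Clinical isolates confirmed by 16S rDNA sequencing. MIC determined by broth microdilution following CLSI recommendations. Quality-control strains were S. aureus ATCC 29213 and S. pneumoniae ATCC 49619. Azithromycin and clarithromycin were run in parallel as reference agents.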

[2] = system: Staphylococcus epidermidis; assay: Antibacterial activity against methicillin-susceptible, inducible MLS-resistant Staphylococcus epidermidis E 1 by broth microdilution method; summary of the method: as §1
[3] = system: Streptococcus pyogenes; assay: Antibacterial activity against erythromycin-susceptible Streptococcus pyogenes A3 by broth microdilution method
Summary of the method: (§2)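 MIC by broth microdilution following CLSI recommendations. Clinical isolates were identified by 16S rDNA sequencing and labeled by genotype and phenotype. S. aureus ATCC 29213 and S. pneumoniae ATCC 49619 served as control strains, with azithromycin and clarithromycin as reference agents.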

[4] = system: Staphylococcus aureus; assay: Antibacterial activity against methicillin-resistant, inducible MLS-resistant Staphylococcus aureus PU 32 expressing ermA gene by broth microdilution method; summary of the method: as §1
[5] = system: Staphylococcus epidermidis; assay: Antibacterial activity against methicillin-resistant, constitutive MLS-resistant Staphylococcus epidermidis E 2 by broth microdilution method; summary of the method: as §1
[6] = system: Streptococcus pneumoniae; assay: Antibacterial activity against erythromycin-sensitive Streptococcus pneumoniae ATCC 49619 by broth microdilution method; summary of the method: as §2
[7] = system: Streptococcus pneumoniae; assay: Antibacterial activity against penicillin-resistant, constitutive MLS-resistant Streptococcus pneumoniae PU 11 expressing erm and mef genes by broth microdilution method; summary of the method: as §1
[8] = system: Streptococcus dysgalactiae; assay: Antibacterial activity against erythromycin-resistant Streptococcus dysgalactiae A1 expressing efflux pump by broth microdilution method; summary of the method: as §1
[9] = system: Streptococcus pyogenes; assay: Antibacterial activity against constitutive MLS-resistant Streptococcus pyogenes A2 by broth microdilution method; summary of the method: as §1
[10] = system: Streptococcus pneumoniae; assay: Antibacterial activity against penicillin-susceptible Streptococcus pneumoniae PU 09 expressing mef gene by broth microdilution method; summary of the method: as §2
[11] = system: Staphylococcus aureus; assay: Antibacterial activity against erythromycin-susceptible Staphylococcus aureus ATCC 29213 by broth microdilution method; summary of the method: as §2
[12] = system: Streptococcus pneumoniae; assay: Antibacterial activity against penicillin-susceptible, constitutive MLS-resistant Streptococcus pneumoniae PU 27 expressing erm gene by broth microdilution method; summary of the method: as §1
[13] = system: Staphylococcus hominis; assay: Antibacterial activity against methicillin-resistant, inducible MLS-resistant, coagulase-deficient Staphylococcus hominis E 3 by broth microdilution method; summary of the method: as §1
[14] = system: Staphylococcus aureus; assay: Antibacterial activity against methicillin-sensitive, inducible MLS-resistant Staphylococcus aureus PU 64 expressing ermA gene by broth microdilution method; summary of the method: as §1
[15] = system: Staphylococcus aureus; assay: Antibacterial activity against methicillin-resistant, constitutive MLS-resistant Staphylococcus aureus PU 20 expressing ermC gene by broth microdilution method; summary of the method: as §1

| SMILES | MIC [1] | MIC [2] | MIC [3] | MIC [4] | MIC [5] | MIC [6] | MIC [7] | MIC [8] | MIC [9] | MIC [10] | MIC [11] | MIC [12] | MIC [13] | MIC [14] | MIC [15] |
| --- | --- | --- | --- | --- | --- | --- | --- | --- | --- | --- | --- | --- | --- | --- | --- |
| CC[C@H]1OC(=O)[C@H](C)C(=O)[C@H](C)[C@@H](O[C@@H]2O[C@H](C)C[C@H](N(C)C)[C@H]2O)[C@](C)(OC)C[C@@H](C)/C(=N\OCC#Cc2cccs2)[C@H](C)[C@H]2OC(=O)O[C@@]21C | 64 µg/mL (≈ 85.5 µM) | 1 µg/mL (≈ 1.34 µM) | 0.25 µg/mL (≈ 0.334 µM) | 1 µg/mL (≈ 1.34 µM) | 64 µg/mL (≈ 85.5 µM) | 0.25 µg/mL (≈ 0.334 µM) | 64 µg/mL (≈ 85.5 µM) | 1 µg/mL (≈ 1.34 µM) | 32 µg/mL (≈ 42.7 µM) | 1 µg/mL (≈ 1.34 µM) | 1 µg/mL (≈ 1.34 µM) | 4 µg/mL (≈ 5.34 µM) | 1 µg/mL (≈ 1.34 µM) | – | – |
| CC[C@H]1OC(=O)[C@H](C)C(=O)[C@H](C)[C@@H](O[C@@H]2O[C@H](C)C[C@H](N(C)C)[C@H]2O)[C@](C)(OC)C[C@@H](C)/C(=N\OCC#Cc2ccccn2)[C@H](C)[C@H]2OC(=O)O[C@@]21C | > 256 µg/mL | 0.125 µg/mL (≈ 0.168 µM) | ≤ 0.008 µg/mL | 0.125 µg/mL (≈ 0.168 µM) | > 256 µg/mL | ≤ 0.008 µg/mL | 128 µg/mL (≈ 172 µM) | 0.064 µg/mL (≈ 0.086 µM) | 128 µg/mL (≈ 172 µM) | 0.25 µg/mL (≈ 0.336 µM) | 0.064 µg/mL (≈ 0.086 µM) | 0.5 µg/mL (≈ 0.672 µM) | 0.125 µg/mL (≈ 0.168 µM) | – | – |
| CC[C@H]1OC(=O)[C@H](C)C(=O)[C@H](C)[C@@H](O[C@@H]2O[C@H](C)C[C@H](N(C)C)[C@H]2O)[C@](C)(OC)C[C@@H](C)/C(=N\OCC#Cc2cccnc2)[C@H](C)[C@H]2OC(=O)O[C@@]21C | > 256 µg/mL | 0.125 µg/mL (≈ 0.168 µM) | ≤ 0.008 µg/mL | 0.125 µg/mL (≈ 0.168 µM) | 256 µg/mL (≈ 344 µM) | ≤ 0.008 µg/mL | 128 µg/mL (≈ 172 µM) | 0.125 µg/mL (≈ 0.168 µM) | 64 µg/mL (≈ 86 µM) | 0.25 µg/mL (≈ 0.336 µM) | 0.064 µg/mL (≈ 0.086 µM) | 0.25 µg/mL (≈ 0.336 µM) | 0.125 µg/mL (≈ 0.168 µM) | – | – |
| CC[C@H]1OC(=O)[C@H](C)C(=O)[C@H](C)[C@@H](O[C@@H]2O[C@H](C)C[C@H](N(C)C)[C@H]2O)[C@](C)(OC)C[C@@H](C)/C(=N\OCC#Cc2ccc(-c3ccccn3)s2)[C@H](C)[C@H]2OC(=O)O[C@@]21C | – | 4 µg/mL (≈ 4.84 µM) | 0.125 µg/mL (≈ 0.151 µM) | 1 µg/mL (≈ 1.21 µM) | 128 µg/mL (≈ 155 µM) | ≤ 0.008 µg/mL | 32 µg/mL (≈ 38.7 µM) | 2 µg/mL (≈ 2.42 µM) | 32 µg/mL (≈ 38.7 µM) | 2 µg/mL (≈ 2.42 µM) | 1 µg/mL (≈ 1.21 µM) | 0.25 µg/mL (≈ 0.303 µM) | 8 µg/mL (≈ 9.68 µM) | – | – |
| CC[C@H]1OC(=O)[C@H](C)C(=O)[C@H](C)[C@@H](O[C@@H]2O[C@H](C)C[C@H](N(C)C)[C@H]2O)[C@](C)(OC)C[C@@H](C)/C(=N\OCC#Cc2ccc(C(=O)c3ccccc3)s2)[C@H](C)[C@H]2OC(=O)O[C@@]21C | 128 µg/mL (≈ 150 µM) | 2 µg/mL (≈ 2.34 µM) | 0.064 µg/mL (≈ 0.075 µM) | 2 µg/mL (≈ 2.34 µM) | 128 µg/mL (≈ 150 µM) | 0.125 µg/mL (≈ 0.147 µM) | 64 µg/mL (≈ 75 µM) | 2 µg/mL (≈ 2.34 µM) | 32 µg/mL (≈ 37.5 µM) | 2 µg/mL (≈ 2.34 µM) | 2 µg/mL (≈ 2.34 µM) | 1 µg/mL (≈ 1.17 µM) | 2 µg/mL (≈ 2.34 µM) | – | – |
| CC[C@H]1OC(=O)[C@H](C)C(=O)[C@H](C)[C@@H](O[C@@H]2O[C@H](C)C[C@H](N(C)C)[C@H]2O)[C@](C)(OC)C[C@@H](C)/C(=N\OCC#Cc2ccc3[nH]ccc3c2)[C@H](C)[C@H]2OC(=O)O[C@@]21C | – | 2 µg/mL (≈ 2.56 µM) | 0.5 µg/mL (≈ 0.639 µM) | 2 µg/mL (≈ 2.56 µM) | > 256 µg/mL | 0.5 µg/mL (≈ 0.639 µM) | 128 µg/mL (≈ 164 µM) | 2 µg/mL (≈ 2.56 µM) | 128 µg/mL (≈ 164 µM) | 2 µg/mL (≈ 2.56 µM) | 1 µg/mL (≈ 1.28 µM) | 4 µg/mL (≈ 5.12 µM) | 8 µg/mL (≈ 10.2 µM) | – | – |
| CC[C@H]1OC(=O)[C@H](C)C(=O)[C@H](C)[C@@H](O[C@@H]2O[C@H](C)C[C@H](N(C)C)[C@H]2O)[C@](C)(OC)C[C@@H](C)/C(=N\OCC#Cc2cccc3cnccc23)[C@H](C)[C@H]2OC(=O)O[C@@]21C | 64 µg/mL (≈ 80.6 µM) | 0.064 µg/mL (≈ 0.0806 µM) | ≤ 0.008 µg/mL | 0.125 µg/mL (≈ 0.157 µM) | 64 µg/mL (≈ 80.6 µM) | 0.016 µg/mL (≈ 0.0202 µM) | 32 µg/mL (≈ 40.3 µM) | 0.125 µg/mL (≈ 0.157 µM) | 32 µg/mL (≈ 40.3 µM) | 0.125 µg/mL (≈ 0.157 µM) | 0.064 µg/mL (≈ 0.0806 µM) | 0.125 µg/mL (≈ 0.157 µM) | 0.125 µg/mL (≈ 0.157 µM) | – | – |
| CC[C@H]1OC(=O)[C@H](C)C(=O)[C@H](C)[C@@H](O[C@@H]2O[C@H](C)C[C@H](N(C)C)[C@H]2O)[C@](C)(OC)C[C@@H](C)/C(=N\OCC#Cc2ccnc3ccccc23)[C@H](C)[C@H]2OC(=O)O[C@@]21C | 64 µg/mL (≈ 80.6 µM) | 0.25 µg/mL (≈ 0.315 µM) | 0.016 µg/mL (≈ 0.0202 µM) | 0.5 µg/mL (≈ 0.63 µM) | 64 µg/mL (≈ 80.6 µM) | 0.016 µg/mL (≈ 0.0202 µM) | 32 µg/mL (≈ 40.3 µM) | 0.25 µg/mL (≈ 0.315 µM) | 32 µg/mL (≈ 40.3 µM) | 0.5 µg/mL (≈ 0.63 µM) | 0.5 µg/mL (≈ 0.63 µM) | 1 µg/mL (≈ 1.26 µM) | 0.25 µg/mL (≈ 0.315 µM) | – | – |
| CC[C@H]1OC(=O)[C@H](C)C(=O)[C@H](C)[C@@H](O[C@@H]2O[C@H](C)C[C@H](N(C)C)[C@H]2O)[C@](C)(OC)C[C@@H](C)/C(=N\OC/C=C/c2cnc3ccccc3c2)[C@H](C)[C@H]2OC(=O)O[C@@]21C | > 256 µg/mL | 0.032 µg/mL (≈ 0.0402 µM) | ≤ 0.008 µg/mL | 0.5 µg/mL (≈ 0.628 µM) | > 256 µg/mL | 0.016 µg/mL (≈ 0.0201 µM) | 32 µg/mL (≈ 40.2 µM) | 0.25 µg/mL (≈ 0.314 µM) | 32 µg/mL (≈ 40.2 µM) | 0.25 µg/mL (≈ 0.314 µM) | 0.25 µg/mL (≈ 0.314 µM) | 0.125 µg/mL (≈ 0.157 µM) | 0.064 µg/mL (≈ 0.0804 µM) | 0.064 µg/mL (≈ 0.0804 µM) | > 256 µg/mL |
| CC[C@H]1OC(=O)[C@H](C)C(=O)[C@H](C)[C@@H](O[C@@H]2O[C@H](C)C[C@H](N(C)C)[C@H]2O)[C@](C)(OC)C[C@@H](C)/C(=N\OCCCc2cnc3ccccc3c2)[C@H](C)[C@H]2OC(=O)O[C@@]21C | > 256 µg/mL | 0.5 µg/mL (≈ 0.627 µM) | 0.016 µg/mL (≈ 0.0201 µM) | 1 µg/mL (≈ 1.25 µM) | > 256 µg/mL | 0.064 µg/mL (≈ 0.0802 µM) | 64 µg/mL (≈ 80.2 µM) | 0.5 µg/mL (≈ 0.627 µM) | 32 µg/mL (≈ 40.1 µM) | 0.5 µg/mL (≈ 0.627 µM) | 0.5 µg/mL (≈ 0.627 µM) | 1 µg/mL (≈ 1.25 µM) | 2 µg/mL (≈ 2.51 µM) | 1 µg/mL (≈ 1.25 µM) | > 256 µg/mL |
| CC[C@H]1OC(=O)[C@H](C)C(=O)[C@H](C)[C@@H](O[C@@H]2O[C@H](C)C[C@H](N(C)C)[C@H]2O)[C@](C)(OC)C[C@@H](C)/C(=N\OCCCc2cncc3ccccc23)[C@H](C)[C@H]2OC(=O)O[C@@]21C | > 256 µg/mL | 0.25 µg/mL (≈ 0.313 µM) | 0.016 µg/mL (≈ 0.0201 µM) | 0.5 µg/mL (≈ 0.627 µM) | > 256 µg/mL | 0.032 µg/mL (≈ 0.0401 µM) | 32 µg/mL (≈ 40.1 µM) | 0.25 µg/mL (≈ 0.313 µM) | 64 µg/mL (≈ 80.2 µM) | 0.5 µg/mL (≈ 0.627 µM) | 0.125 µg/mL (≈ 0.157 µM) | 1 µg/mL (≈ 1.25 µM) | 0.5 µg/mL (≈ 0.627 µM) | 0.25 µg/mL (≈ 0.313 µM) | > 256 µg/mL |
